Experimental data reported in publication PMC3354652 (Cancer Discovery, 2012).
Entries after “also recorded” stand apart in the source; their conditions may differ.

Key:
[1] = system: Snail1, N-cadherin, vimentin; test: Western blot of mesenchymal markers in RIP-Tag2 tumors; type: in vivo, mouse; settings: for bands for Snail1, N-cadherin and vimentin in western blots: RIP-Tag2 tumors treated from age 14 to 15 weeks
In short: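 Tumors came from RIP-Tag2 mice treated from age 14 to 15 weeks with vehicle, anti-VEGF antibody, a kinase inhibitor, or a combination. Snail1, N-cadherin and vimentin were immunoblotted in tumor lysates. Bands were quantified by densitometry and expressed as fold over vehicle. Groups had 4-8 surviving mice. Groups were compared by Student's t test or ANOVA with Fisher's multiple-comparison test.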

[2] = system: RIP-Tag2 mice; test: Survival of RIP-Tag2 mice; type: in vivo, mouse
[3] = system: RIP-Tag2 tumors; test: Tumor size; type: in vivo, mouse; settings: RIP-Tag2 mice treated from age 14 to 17 weeks
[4] = system: RIP-Tag2 tumors; test: Tumor invasion; type: in vivo, mouse
[5] = system: RIP-Tag2 tumors; test: Tumor vascularity; type: in vivo, mouse; settings: for intratumoral hypoxia / tumor vascularity: RIP-Tag2 mice treated from age 14 to 17 weeks; for HIF-1α protein by western blot: RIP-Tag2 tumors
[6] = system: RIP-Tag2 mice; test: Liver metastasis; type: in vivo, mouse
[7] = system: Panc-1 tumors; test: Orthotopic Panc-1 pancreatic adenocarcinomas in nude mice; type: in vivo, mouse
[8] = system: c-Met; test: c-Met mRNA, total c-Met and phospho-c-Met in RIP-Tag2 tumors; type: in vivo, mouse; settings: RIP-Tag2 tumors treated from age 14 to 15 weeks
[9] = system: RIP-Tag2 tumors; settings: RIP-Tag2 mice; cited from earlier work
[10] = RIP-Tag2 mice treated from age 14 to 17 weeks
[11] = RIP-Tag2 mice treated from age 14 to 20 weeks
[12] = RIP-Tag2 mice age 14 to 17 weeks, vs corresponding group without PF-04217903
[13] = western blot, treated from age 14 to 15 weeks

COc1cc2nccc(Oc3ccc(NC(=O)C4(C(=O)Nc5ccc(F)cc5)CC4)cc3)c2cc1OC [XL184, cabozantinib]
bands for Snail1, N-cadherin and vimentin in western blots [1]: less Snail1, N-cadherin, and vimentin
mice surviving until the experiment ended at age 20 weeks ([2]; RIP-Tag2 mice treated from 14 weeks of age): all
overall survival versus vehicle or anti-VEGF antibody ([2]; RIP-Tag2 mice treated from age 10 to 14 weeks): better overall survival
survival at 20 weeks ([2]; RIP-Tag2 mice, treatment beginning at age 14 weeks, n = 6): 100%
mean sectional area of tumors [3]: 0.7 ± 0.1 mm^2
area density of trapped amylase-positive acinar cells in tumors [4, 10]: 2.6 ± 0.4%
fewer amylase-positive (trapped acinar) cells than 14-week old onset controls ([4]; RIP-Tag2 mice treated from age 14 to 17 weeks, onset controls 4.8 ± 0.5%): 46%
tumor shape and invasiveness ([4]; younger RIP-Tag2 mice treated from age 10 to 14 weeks): rounder and less invasive
reduction in tumor vascularity ([5]; RIP-Tag2 mice, 3 weeks treatment): 79%
liver micrometastases found ([6]; RIP-Tag2 mice treated from age 10 to 14 weeks, 5 mice): none
mice with liver metastases visible microscopically [6, 10]: none were detected; also recorded: None of 5
mice with small liver metastases [6, 11]: 5 of 6
number of liver metastases per sectional area [6, 11]: 0.3 ± 0.2 metastases/mm^2

C[C@@H](Oc1cc(-c2cnn(C3CCNCC3)c2)cnc1N)c1c(Cl)ccc(F)c1Cl [PF-02341066, crizotinib]
tumor invasiveness: Invasion index and trapped acinar cells [4, 10]: reduced invasiveness
intratumoral hypoxia [5]: did not change
tumor vascularity [5]: did not change
liver metastases found per mouse ([6]; RIP-Tag2 mice treated for 3 weeks, vehicle average of 20 per mouse): 4
mice with liver metastases visible microscopically [6, 10]: 3 of 4

OCCn1cc(-c2cnc3nnn(Cc4ccc5ncccc5c4)c3n2)cn1 [PF-04217903]
bands for Snail1, N-cadherin and vimentin in western blots [1]: weaker
vascular pruning and intratumoral hypoxia ([7]; 3 weeks treatment): little effect
tumor vascularity [5]: no reduction in overall vascularity
HIF-1α protein by western blot [5]: not increased
average decrease in volume of metastases (metastatic tumor burden) [6, 12]: 78%
reduction in mean diameter of liver metastases when PF-04217903 was combined [6, 12]: 40%
mice with liver metastases visible microscopically [6, 10]: 1 of 7 and one of 7

CCN(CC)CCNC(=O)c1c(C)[nH]c(/C=C2\C(=O)Nc3ccc(F)cc32)c1C [sunitinib]
N-cadherin densitometry value, times greater than vehicle [1, 13]: 10 times
Snail1 densitometry value, times greater than vehicle [1, 13]: 3 times
vimentin densitometry value, times greater than vehicle [1, 13]: 5 times
intratumoral hypoxia assessed by pimonidazole staining ([7]; 3 weeks treatment): doubling
invasiveness reflected by intratumoral acinar cells stained for amylase ([7]; 3 weeks treatment): exaggerated
reduction in tumor vascularity ([7]; 3 weeks treatment): 75%
tumor growth by bioluminescence imaging ([7]; 3 weeks treatment): grew slower
mice with micrometastases in the liver ([7]; early stage): 4 of 6
survival during the 3-week treatment ([2]; RIP-Tag2 mice, age 14 to 17 weeks, vehicle 42%): 80%
mean sectional area of tumors [3]: 3.7 ± 0.8 mm^2
sectional area of tumors, less than age-matched vehicle controls [3]: 78%
c-Met mRNA expression, fold the control value [8]: 6 fold
tumor invasiveness: Invasion index and trapped acinar cells [4, 10]: significantly greater
intratumoral hypoxia [5]: greater hypoxia
tumor vascularity [5]: fewer blood vessels
HIF-1α protein by western blot [5]: greater
number of liver metastases per sectional area ([6]; 17-week old RIP-Tag2 mice treated for 3 weeks): 1.3 ± 1.2 metastases/mm^2
number of liver metastases compared to the 17-week old vehicle group [6, 10]: twice
size of liver metastases compared to vehicle group [6, 10]: 4 times
mean diameter of liver metastases ([6]; RIP-Tag2 mice treated from age 14 to 17 weeks, vehicle 90 ± 9 μm): 369 ± 267 μm

COc1cc2c(Oc3ccc(NC(=O)C4(C(=O)Nc5ccc(F)cc5)CC4)cc3F)ccnc2cc1OCCCN1CCOCC1 [XL880, foretinib]
invasion and tumor cells in the liver [9]: decreases invasion and the appearance of tumor cells in the liver
tumor growth [9]: slows tumor growth
